Test results: ChEMBL document CHEMBL2331531, “Synthesis and biological evaluation of urea derivatives as highly potent and selective rho kinase inhibitors” (J Med Chem, 2013)

Legend:
[1] = Inhibition of PKA (unknown origin) after 70 mins by luminescence assay; parameters: species or system Homo sapiens
[2] = Half life in human liver microsomes; assay type: ADME, Microsome
[3] = target: Rho-associated protein kinase 2 (Homo sapiens, UniProt O75116); test: Inhibition of ROCK2 (unknown origin) after 4 hrs by HTRF assay
Sequence of Rho-associated protein kinase 2 (O75116 whole entry): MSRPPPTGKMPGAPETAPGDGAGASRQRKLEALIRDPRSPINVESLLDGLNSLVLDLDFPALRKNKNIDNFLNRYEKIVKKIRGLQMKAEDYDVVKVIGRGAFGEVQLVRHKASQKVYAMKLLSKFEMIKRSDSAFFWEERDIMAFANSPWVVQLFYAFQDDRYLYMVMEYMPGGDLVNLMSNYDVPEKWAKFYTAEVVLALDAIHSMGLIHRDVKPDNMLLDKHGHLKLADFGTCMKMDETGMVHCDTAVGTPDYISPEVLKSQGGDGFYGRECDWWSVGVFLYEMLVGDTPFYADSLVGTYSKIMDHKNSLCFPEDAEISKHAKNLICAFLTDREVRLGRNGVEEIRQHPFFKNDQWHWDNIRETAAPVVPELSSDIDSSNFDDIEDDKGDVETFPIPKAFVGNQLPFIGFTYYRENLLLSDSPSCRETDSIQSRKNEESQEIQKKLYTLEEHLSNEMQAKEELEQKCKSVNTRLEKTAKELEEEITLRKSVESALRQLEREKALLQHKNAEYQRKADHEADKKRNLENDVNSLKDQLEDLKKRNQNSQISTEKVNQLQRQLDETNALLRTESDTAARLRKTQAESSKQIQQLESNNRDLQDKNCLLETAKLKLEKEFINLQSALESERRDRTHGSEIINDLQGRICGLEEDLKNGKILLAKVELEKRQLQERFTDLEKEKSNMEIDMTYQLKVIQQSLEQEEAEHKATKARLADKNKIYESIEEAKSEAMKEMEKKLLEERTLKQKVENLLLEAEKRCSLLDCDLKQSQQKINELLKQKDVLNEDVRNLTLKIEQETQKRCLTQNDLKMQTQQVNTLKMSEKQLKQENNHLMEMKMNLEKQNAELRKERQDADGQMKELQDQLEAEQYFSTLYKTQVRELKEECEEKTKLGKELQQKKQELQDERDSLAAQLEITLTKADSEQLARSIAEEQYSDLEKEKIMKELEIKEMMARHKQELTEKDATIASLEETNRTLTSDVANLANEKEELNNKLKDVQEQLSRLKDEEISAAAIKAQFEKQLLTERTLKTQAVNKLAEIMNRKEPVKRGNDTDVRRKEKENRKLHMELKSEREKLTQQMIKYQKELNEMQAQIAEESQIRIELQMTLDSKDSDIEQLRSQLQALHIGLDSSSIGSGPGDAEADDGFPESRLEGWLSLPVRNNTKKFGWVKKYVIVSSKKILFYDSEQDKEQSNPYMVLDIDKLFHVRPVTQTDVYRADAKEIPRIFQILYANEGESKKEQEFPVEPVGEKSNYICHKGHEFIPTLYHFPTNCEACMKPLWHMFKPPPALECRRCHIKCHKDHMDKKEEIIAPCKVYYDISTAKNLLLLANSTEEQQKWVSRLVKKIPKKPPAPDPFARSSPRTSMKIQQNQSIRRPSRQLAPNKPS

[4] = Inhibition of ROCK-mediated myosin light chain bisphosphorylation in rat A7R5 cells after 1 hr by fluorescence assay in presence of L-alpha-lysophosphatidic acid; assay type: cell-based
How it was run: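 A7r5 cells in 20% FBS DMEM, plated 5000/well overnight, serum-starved 4 h in 0.05% FBS DMEM; compound 13333 nM to 18 nM final for 1 h, then 10 μM LPA 10 min; fixed, permeabilized, anti-ppMLC plus IR800 secondary; infrared scan, ppMLC signal normalized to TO-PRO-3 nuclear signal. IC50 as mean of two or more experiments.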

[5] = Aqueous solubility in potassium phosphate buffer at pH 5.5 after 24 hrs by HPLC analysis; assay type: physicochemical; details: pH 5.5, 24 h
[6] = Oral bioavailability in Sprague-Dawley rat at 2 mg/kg by LC-MS/MS analysis; assay type: ADME, organism-based; details: in vivo
[7] = Cmax in Sprague-Dawley rat at 1 mg/kg, iv by LC-MS/MS analysis; assay type: ADME, organism-based; parameters: dose 1 mg/kg, route intravenous; details: in vivo
[8] = AUC in Sprague-Dawley rat at 1 mg/kg, iv by LC-MS/MS analysis; assay type: ADME, organism-based, Plasma; parameters: dose 1 mg/kg, route intravenous; details: Sprague-Dawley, plasma
[9] = Half life in Sprague-Dawley rat at 1 mg/kg, iv by LC-MS/MS analysis; assay type: ADME, organism-based; parameters: dose 1 mg/kg, route intravenous; details: in vivo
[10] = Volume of distribution in Sprague-Dawley rat at 1 mg/kg, iv by LC-MS/MS analysis; assay type: ADME, organism-based; parameters: dose 1 mg/kg, route intravenous; details: in vivo
[11] = Clearance in Sprague-Dawley rat at 1 mg/kg, iv by LC-MS/MS analysis; assay type: ADME, organism-based; parameters: dose 1 mg/kg, route intravenous; details: in vivo
CYP3A4 = CYP3A4 (Homo sapiens, UniProt P08684); test: Inhibition of CYP3A4 (unknown origin)-mediated midazolam hydroxylation to 1'-Hydroxymidazolam at 10 uM relative to control; assay type: ADME; details: probe midazolam
Sequence of CYP3A4 (P08684 whole entry): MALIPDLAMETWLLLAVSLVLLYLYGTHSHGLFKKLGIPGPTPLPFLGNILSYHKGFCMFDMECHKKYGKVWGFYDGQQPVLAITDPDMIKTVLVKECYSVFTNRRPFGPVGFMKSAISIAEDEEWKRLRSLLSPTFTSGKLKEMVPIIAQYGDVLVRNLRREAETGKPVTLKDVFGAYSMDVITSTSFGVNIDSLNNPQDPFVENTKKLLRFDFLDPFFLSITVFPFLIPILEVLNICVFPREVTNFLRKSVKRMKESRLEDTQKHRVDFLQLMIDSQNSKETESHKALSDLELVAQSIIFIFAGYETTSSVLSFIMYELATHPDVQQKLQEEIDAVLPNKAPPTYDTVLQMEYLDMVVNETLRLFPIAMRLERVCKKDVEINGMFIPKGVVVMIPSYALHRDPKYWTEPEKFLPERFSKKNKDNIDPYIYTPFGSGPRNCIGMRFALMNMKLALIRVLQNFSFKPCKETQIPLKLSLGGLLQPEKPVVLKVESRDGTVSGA

CYP2D6 = CYP2D6 (Homo sapiens, UniProt P10635); test: Inhibition of CYP2D6 (unknown origin)-mediated bufuralol hydroxylation to 4'-Hydroxybufuralol at 10 uM relative to control; assay type: ADME; details: probe bufuralol
Sequence of CYP2D6 (P10635 whole entry): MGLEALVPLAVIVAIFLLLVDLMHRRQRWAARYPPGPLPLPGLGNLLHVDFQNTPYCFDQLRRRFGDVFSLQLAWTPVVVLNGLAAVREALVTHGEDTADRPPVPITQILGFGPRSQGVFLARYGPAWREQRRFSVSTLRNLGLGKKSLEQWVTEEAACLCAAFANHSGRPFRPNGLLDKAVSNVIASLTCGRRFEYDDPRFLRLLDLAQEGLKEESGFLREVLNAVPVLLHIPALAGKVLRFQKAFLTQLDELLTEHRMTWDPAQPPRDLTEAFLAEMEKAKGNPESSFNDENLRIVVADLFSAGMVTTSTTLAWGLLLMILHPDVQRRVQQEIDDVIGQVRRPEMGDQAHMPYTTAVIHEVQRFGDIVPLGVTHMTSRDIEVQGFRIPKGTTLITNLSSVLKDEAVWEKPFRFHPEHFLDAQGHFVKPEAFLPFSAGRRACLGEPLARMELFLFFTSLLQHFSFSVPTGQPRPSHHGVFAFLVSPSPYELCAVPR

CYP2C9 = CYP2C9 (Homo sapiens, UniProt P11712); test: Inhibition of CYP2C9 (unknown origin)-mediated tolbutamide hydroxylation to hydroxy tolbutamide at 10 uM relative to control; assay type: ADME; details: probe tolbutamide
Sequence of CYP2C9 (P11712 whole entry): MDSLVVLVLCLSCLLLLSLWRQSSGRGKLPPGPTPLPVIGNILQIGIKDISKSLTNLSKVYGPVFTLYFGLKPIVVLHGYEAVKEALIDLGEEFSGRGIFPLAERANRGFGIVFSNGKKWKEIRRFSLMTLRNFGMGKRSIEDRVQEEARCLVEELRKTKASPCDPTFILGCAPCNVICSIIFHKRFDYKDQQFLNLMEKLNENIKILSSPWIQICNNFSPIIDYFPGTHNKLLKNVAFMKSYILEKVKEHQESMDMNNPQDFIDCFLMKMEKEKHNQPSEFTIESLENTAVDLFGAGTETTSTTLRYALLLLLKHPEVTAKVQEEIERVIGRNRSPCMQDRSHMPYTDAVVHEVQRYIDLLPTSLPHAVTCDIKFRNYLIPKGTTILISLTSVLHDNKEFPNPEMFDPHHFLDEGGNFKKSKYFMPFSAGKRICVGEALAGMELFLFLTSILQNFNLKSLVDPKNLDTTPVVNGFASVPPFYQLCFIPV

CYP1A2 = target: T1, CYP1A2 (Homo sapiens, UniProt P05177); test: Inhibition of CYP1A2 (unknown origin)-mediated phenaceten demethylation to acetaminophen at 10 uM relative to control; assay type: ADME; details: probe phenacetin (printed: phenaceten)
T1 sequence (P05177 whole entry): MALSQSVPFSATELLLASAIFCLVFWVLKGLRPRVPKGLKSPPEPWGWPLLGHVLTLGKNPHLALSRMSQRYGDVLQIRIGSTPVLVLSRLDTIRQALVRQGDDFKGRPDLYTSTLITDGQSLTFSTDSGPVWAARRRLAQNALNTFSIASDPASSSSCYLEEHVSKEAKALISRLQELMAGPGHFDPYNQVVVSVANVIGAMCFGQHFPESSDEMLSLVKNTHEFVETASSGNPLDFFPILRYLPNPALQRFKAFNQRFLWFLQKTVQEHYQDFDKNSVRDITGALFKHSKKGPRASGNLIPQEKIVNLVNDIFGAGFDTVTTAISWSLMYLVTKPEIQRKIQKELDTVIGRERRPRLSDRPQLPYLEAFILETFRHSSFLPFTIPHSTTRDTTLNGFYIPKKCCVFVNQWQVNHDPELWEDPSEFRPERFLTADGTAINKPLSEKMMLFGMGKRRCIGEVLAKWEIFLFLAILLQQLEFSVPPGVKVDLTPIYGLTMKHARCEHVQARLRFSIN

[12] = target: Rho-associated protein kinase 1 (Homo sapiens, UniProt Q13464); test: Inhibition of ROCK1 (unknown origin) after 4 hrs by HTRF assay
Sequence of Rho-associated protein kinase 1 (Q13464 whole entry): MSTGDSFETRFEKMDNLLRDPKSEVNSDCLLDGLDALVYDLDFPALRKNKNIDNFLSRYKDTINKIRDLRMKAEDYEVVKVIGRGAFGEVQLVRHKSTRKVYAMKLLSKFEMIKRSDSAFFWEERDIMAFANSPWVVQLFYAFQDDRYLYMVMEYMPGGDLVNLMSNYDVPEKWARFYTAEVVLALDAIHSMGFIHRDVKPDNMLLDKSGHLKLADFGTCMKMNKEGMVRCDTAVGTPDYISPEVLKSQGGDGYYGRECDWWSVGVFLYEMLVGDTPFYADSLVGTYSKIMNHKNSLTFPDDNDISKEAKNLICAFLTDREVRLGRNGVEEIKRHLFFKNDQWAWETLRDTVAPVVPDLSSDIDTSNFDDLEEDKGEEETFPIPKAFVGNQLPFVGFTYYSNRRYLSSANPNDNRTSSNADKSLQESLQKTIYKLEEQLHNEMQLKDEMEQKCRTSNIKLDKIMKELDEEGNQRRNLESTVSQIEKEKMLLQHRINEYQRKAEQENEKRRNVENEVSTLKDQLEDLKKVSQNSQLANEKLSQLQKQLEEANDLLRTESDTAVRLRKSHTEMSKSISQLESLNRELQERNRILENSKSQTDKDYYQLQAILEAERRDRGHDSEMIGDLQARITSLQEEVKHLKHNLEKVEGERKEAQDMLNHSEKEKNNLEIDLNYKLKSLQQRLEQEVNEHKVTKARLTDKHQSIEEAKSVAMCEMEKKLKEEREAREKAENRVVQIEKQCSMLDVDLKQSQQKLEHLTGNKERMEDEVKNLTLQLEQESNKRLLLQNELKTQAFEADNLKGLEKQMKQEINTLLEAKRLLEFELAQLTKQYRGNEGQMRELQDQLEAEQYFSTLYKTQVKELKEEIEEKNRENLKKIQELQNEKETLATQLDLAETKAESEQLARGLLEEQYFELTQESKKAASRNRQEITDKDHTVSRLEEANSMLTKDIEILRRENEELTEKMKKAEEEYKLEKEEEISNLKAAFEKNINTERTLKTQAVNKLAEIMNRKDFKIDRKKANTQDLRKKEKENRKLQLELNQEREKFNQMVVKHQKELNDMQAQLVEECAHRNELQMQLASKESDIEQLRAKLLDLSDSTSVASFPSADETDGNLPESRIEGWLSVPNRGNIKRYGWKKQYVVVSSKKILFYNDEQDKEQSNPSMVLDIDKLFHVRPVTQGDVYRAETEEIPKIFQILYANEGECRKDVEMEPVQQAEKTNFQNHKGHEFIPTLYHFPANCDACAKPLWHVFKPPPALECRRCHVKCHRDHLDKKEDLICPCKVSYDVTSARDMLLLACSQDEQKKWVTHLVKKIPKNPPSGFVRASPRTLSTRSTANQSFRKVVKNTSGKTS

SMILES: O=C(Nc1ccc(-c2cn[nH]c2)cc1)NC(CCO)c1ccccc1 (centres undefined)
- IC50 [1]: 0.438 µM
- half-life [2]: > 120 min
- IC50 [3]: 1 nM
- IC50 [4]: 48 nM

SMILES: O=C(Nc1ccc(-c2cn[nH]c2)cc1)NC(CO)c1ccccc1 (centres undefined)
- IC50 [1]: 0.389 µM
- half-life [2]: > 120 min
- IC50 [3]: 2 nM
- IC50 [4]: 150 nM

SMILES: CN(C)CCC(NC(=O)Nc1ccc(-c2cn[nH]c2)cc1)c1ccccc1 (centres undefined)
- solubility [5]: soluble
- bioavailability [6]: 0%
- Cmax [7]: 0.2 µM
- AUC [8]: 0.5 µM·h
- half-life [9]: 144 min
- Vd [10]: 20 L/kg
- clearance [11]: 91 mL/min/kg
- inhibition at 10 µM (CYP3A4): 10%
- inhibition at 10 µM (CYP2D6): 59%
- inhibition at 10 µM (CYP2C9): 16%
- inhibition at 10 µM (CYP1A2): -1%
- IC50 [12]: 6 nM
- IC50 [1]: 0.238 µM
- half-life [2]: > 60 min
- IC50 [3]: 2 nM
- IC50 [4]: 40 nM

SMILES: COc1cccc(CN(CCO)C(=O)Nc2ccc(-c3cn[nH]c3)cc2OCCO)c1
- IC50 [1]: 0.615 µM
- IC50 [3]: < 1 nM
- IC50 [4]: 220 nM

SMILES: COc1cccc(CN(CCN(C)C)C(=O)Nc2ccc(-c3cn[nH]c3)cc2OCCN(C)C)c1
- IC50 [3]: 170 nM

SMILES: COc1cccc(CN(CCN(C)C)C(=O)Nc2ccc(-c3cn[nH]c3)cn2)c1
- solubility [5]: soluble
- inhibition at 10 µM (CYP3A4): 8%
- inhibition at 10 µM (CYP2D6): 51%
- inhibition at 10 µM (CYP2C9): 5%
- inhibition at 10 µM (CYP1A2): -21%
- IC50 [12]: 10 nM
- IC50 [1]: 0.47 µM
- half-life [2]: 17 min
- IC50 [3]: 2 nM
- IC50 [4]: 28 nM

SMILES: COc1cccc(CN(C(=O)Nc2ccc(-c3cn[nH]c3)cc2)C(C)C)c1
- IC50 [1]: 18.4 µM
- half-life [2]: 11 min
- IC50 [3]: 3 nM
- IC50 [4]: 67 nM

SMILES: COCCN(Cc1cccc(OC)c1)C(=O)Nc1ccc(-c2cn[nH]c2)cc1
- IC50 [1]: 10.5 µM
- half-life [2]: 21 min
- IC50 [3]: 17 nM
- IC50 [4]: 180 nM

SMILES: COc1cccc(CN(CCN)C(=O)Nc2ccc(-c3cn[nH]c3)cc2)c1
- IC50 [1]: 0.072 µM
- half-life [2]: > 120 min
- IC50 [3]: < 1 nM
- IC50 [4]: 8 nM

SMILES: COc1cccc(CN(CCCN2CCCC2)C(=O)Nc2ccc(-c3cn[nH]c3)cc2)c1
- IC50 [1]: 0.228 µM
- half-life [2]: 59 min
- IC50 [3]: 5 nM
- IC50 [4]: 18 nM

SMILES: COc1cccc(CN(CCCN2CCOCC2)C(=O)Nc2ccc(-c3cn[nH]c3)cc2)c1
- IC50 [1]: 0.724 µM
- half-life [2]: 4 min
- IC50 [3]: 4 nM
- IC50 [4]: 84 nM

SMILES: COc1cccc(CN(CCCN2CCCCC2)C(=O)Nc2ccc(-c3cn[nH]c3)cc2)c1
- IC50 [1]: 0.822 µM
- half-life [2]: 14 min
- IC50 [3]: 4 nM
- IC50 [4]: 75 nM

SMILES: O=C(Nc1ccc(-c2cn[nH]c2)cc1F)N(CCO)Cc1ccccc1
- IC50 [1]: 1.02 µM
- half-life [2]: > 120 min
- IC50 [3]: 14 nM
- IC50 [4]: 33 nM

SMILES: COc1cccc(C(CCO)NC(=O)Nc2ccc(-c3cn[nH]c3)cc2)c1 (centres undefined)
- solubility [5]: soluble
- bioavailability [6]: 4%
- Cmax [7]: 12 µM
- AUC [8]: 7.9 µM·h
- half-life [9]: 42 min
- Vd [10]: 0.25 L/kg
- clearance [11]: 5.9 mL/min/kg
- inhibition at 10 µM (CYP3A4): 37%
- inhibition at 10 µM (CYP2D6): 37%
- inhibition at 10 µM (CYP2C9): 67%
- inhibition at 10 µM (CYP1A2): 3%
- IC50 [12]: 11 nM
- IC50 [1]: 4.87 µM
- half-life [2]: 112 min
- IC50 [3]: 2 nM
- IC50 [4]: 40 nM

SMILES: O=C(Nc1ccccc1)Nc1ccc(-c2cn[nH]c2)cc1
- IC50 [1]: > 20 µM
- IC50 [3]: 304 nM

SMILES: O=C(NCCc1ccccc1)Nc1ccc(-c2cn[nH]c2)cc1
- IC50 [1]: 3.1 µM
- IC50 [3]: 88 nM
- IC50 [4]: > 2700 nM

SMILES: O=C(NCCCc1ccccc1)Nc1ccc(-c2cn[nH]c2)cc1
- IC50 [1]: > 20 µM
- IC50 [3]: 1020 nM

SMILES: O=C(Nc1ccc(-c2cn[nH]c2)cc1)OCc1ccccc1
- IC50 [1]: > 20 µM
- IC50 [3]: 7 nM
- IC50 [4]: > 2700 nM

SMILES: O=C(Nc1ccc(-c2cn[nH]c2)cc1)OCCc1ccccc1
- IC50 [1]: > 20 µM
- IC50 [3]: 55 nM
- IC50 [4]: 2640 nM

SMILES: O=C(CCc1ccccc1)Nc1ccc(-c2cn[nH]c2)cc1
- IC50 [1]: 0.266 µM
- IC50 [3]: 24 nM
- IC50 [4]: 91 nM

SMILES: O=C(Nc1ccc(-c2cn[nH]c2)cc1)N1CCc2ccccc2C1
- IC50 [1]: 8 µM
- IC50 [3]: 280 nM

SMILES: O=C(NCC1CCCCC1)Nc1ccc(-c2cn[nH]c2)cc1
- IC50 [1]: > 20 µM
- IC50 [3]: 751 nM

SMILES: COc1cccc(CNC(=O)Nc2ccc(-c3cn[nH]c3)cc2)c1OC
- IC50 [1]: > 20 µM
- IC50 [3]: 253 nM

SMILES: COc1ccc(CNC(=O)Nc2ccc(-c3cn[nH]c3)cc2)c(OC)c1
- IC50 [1]: 11.2 µM
- IC50 [3]: 331 nM

SMILES: COc1ccc(OC)c(CNC(=O)Nc2ccc(-c3cn[nH]c3)cc2)c1
- IC50 [1]: > 20 µM
- IC50 [3]: 570 nM

SMILES: COc1cccc(OC)c1CNC(=O)Nc1ccc(-c2cn[nH]c2)cc1
- IC50 [1]: 13.5 µM
- IC50 [3]: 924 nM

SMILES: COc1ccc(CNC(=O)Nc2ccc(-c3cn[nH]c3)cc2)cc1OC
- IC50 [1]: > 20 µM
- IC50 [3]: 425 nM

SMILES: COc1cc(CNC(=O)Nc2ccc(-c3cn[nH]c3)cc2)cc(OC)c1
- IC50 [1]: > 20 µM
- IC50 [3]: 281 nM

SMILES: COc1ccc(CNC(=O)Nc2ccc(-c3cn[nH]c3)cc2)cc1F
- IC50 [1]: 0.518 µM
- IC50 [3]: 357 nM

SMILES: COc1cccc(CNC(=O)N(C)c2ccc(-c3cn[nH]c3)cc2)c1
- IC50 [1]: > 20 µM
- IC50 [3]: 87 nM

SMILES: COc1cccc(CNC(=O)N(CCO)c2ccc(-c3cn[nH]c3)cc2)c1
- IC50 [1]: > 20 µM
- IC50 [3]: 611 nM

SMILES: COc1cccc(CNC(=O)N(CCN(C)C)c2ccc(-c3cn[nH]c3)cc2)c1
- IC50 [1]: 4.2 µM
- IC50 [3]: 2980 nM

SMILES: COc1cccc(CNC(=O)N(CCN2CCCC2)c2ccc(-c3cn[nH]c3)cc2)c1
- IC50 [1]: > 20 µM
- IC50 [3]: > 20000 nM

SMILES: COc1cccc(CNC(=O)N(CCCN(C)C)c2ccc(-c3cn[nH]c3)cc2)c1
- IC50 [1]: 12 µM
- IC50 [3]: 3320 nM

SMILES: CCN(Cc1cccc(OC)c1)C(=O)Nc1ccc(-c2cn[nH]c2)cc1
- IC50 [1]: 4.67 µM
- half-life [2]: 25 min
- IC50 [3]: 1 nM
- IC50 [4]: 44 nM

SMILES: COc1cccc(CN(C(=O)Nc2ccc(-c3cn[nH]c3)cc2)C2CC2)c1
- IC50 [1]: 1.71 µM
- half-life [2]: 25 min
- IC50 [3]: 1 nM
- IC50 [4]: 4 nM
